The results in this text go back to ChEMBL document CHEMBL1149266, “2,3-diaminopyridine bradykinin B1 receptor antagonists” (J Med Chem, 2004).

The Ki is the equilibrium dissociation constant of an inhibitor or competing ligand from its target. The low end stands for tighter binding, the high end for weaker binding. By half-life is commonly meant how long it takes for the measured level to halve. By bioavailability is commonly meant the share of a dose that reaches the circulation, judged against a reference dose that is usually intravenous. By clearance is commonly meant the volume of plasma or blood freed of the substance per unit of time. A lower clearance goes with a low capacity for elimination. Broadly, the IC50 is the midpoint of a concentration-inhibition curve.

In data set [1] the target is T1, B1 bradykinin receptor (Homo sapiens, UniProt P46663).
T1 sequence (P46663 whole entry): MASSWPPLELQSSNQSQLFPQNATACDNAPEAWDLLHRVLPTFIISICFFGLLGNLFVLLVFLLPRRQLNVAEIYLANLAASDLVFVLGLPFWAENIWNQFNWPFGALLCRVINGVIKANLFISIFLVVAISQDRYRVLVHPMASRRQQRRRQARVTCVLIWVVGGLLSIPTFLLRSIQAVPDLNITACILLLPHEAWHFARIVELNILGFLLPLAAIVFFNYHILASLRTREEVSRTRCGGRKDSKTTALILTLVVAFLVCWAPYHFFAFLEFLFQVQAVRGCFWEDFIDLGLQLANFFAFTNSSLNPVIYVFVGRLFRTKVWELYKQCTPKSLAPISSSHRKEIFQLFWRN
As to the kind of experiment: Displacement of [3H]des-arg10, leu9-kallidin from human bradykinin B1 receptor expressed in CHO cells. In kind it is cell-based. In a few lines: (§1)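 Radioligand binding using CHO cells that stably express the human B1 or B2 receptor, with the appropriate radioligand for each; Ki in nM.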
In general terms: In a radioligand displacement assay an active substance lowers the binding of a labelled ligand.

A short description of data set [2]: Half life in Sprague-Dawley rat at 2 mg/kg, iv. In kind it is ADME, organism-based. The arrangement: dose 2 mg/kg, route intravenous. The following applies: in vivo.
The nature of data set [3]: Oral bioavailability in Sprague-Dawley rat at 10 mg/kg, po. The settings on record: in vivo. In kind it is ADME, organism-based.
The nature of data set [4]: Clearance in Sprague-Dawley rat at 2 mg/kg, iv. In kind it is ADME, organism-based. The arrangement: dose 2 mg/kg, route intravenous. The settings on record: in vivo.
Data set [5] deals with T2, B1 bradykinin receptor (Rattus norvegicus, UniProt P97583).
T2 sequence (P97583 whole entry): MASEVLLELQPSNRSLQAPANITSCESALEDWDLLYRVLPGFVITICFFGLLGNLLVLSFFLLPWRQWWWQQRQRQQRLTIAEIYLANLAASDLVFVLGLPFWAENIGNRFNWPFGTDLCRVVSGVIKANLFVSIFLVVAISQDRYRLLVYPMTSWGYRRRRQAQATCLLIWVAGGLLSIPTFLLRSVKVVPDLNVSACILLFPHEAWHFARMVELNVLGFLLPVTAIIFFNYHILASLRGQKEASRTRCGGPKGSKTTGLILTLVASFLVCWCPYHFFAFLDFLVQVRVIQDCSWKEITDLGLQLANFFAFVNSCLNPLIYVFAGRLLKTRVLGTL
As to the kind of experiment: Displacement of [3H]des-arg10 kallidin from rat bradykinin B1 receptor expressed in CHO cells. In kind it is cell-based. In a few lines: (§2)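 Radioligand binding at rat or rabbit B1 receptor; Ki in nM. Values are the average of at least two experiments, with ±25% interassay variability.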

Data set [6] deals with T3, B1 bradykinin receptor (Oryctolagus cuniculus, UniProt P48748).
T3 sequence (P48748 whole entry): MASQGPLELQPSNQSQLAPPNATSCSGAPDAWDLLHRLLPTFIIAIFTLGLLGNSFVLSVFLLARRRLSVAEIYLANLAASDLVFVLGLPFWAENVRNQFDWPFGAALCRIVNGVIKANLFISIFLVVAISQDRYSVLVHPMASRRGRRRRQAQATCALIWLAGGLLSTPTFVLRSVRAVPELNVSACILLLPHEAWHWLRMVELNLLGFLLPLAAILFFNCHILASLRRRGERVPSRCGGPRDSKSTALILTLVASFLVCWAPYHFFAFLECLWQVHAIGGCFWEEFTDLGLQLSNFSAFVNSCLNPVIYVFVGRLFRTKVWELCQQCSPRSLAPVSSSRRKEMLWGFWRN
As to the kind of experiment: Binding affinity to rabbit bradykinin B1 receptor. In a few lines:
as §2

Data set [7] deals with T1, B1 bradykinin receptor. As to the kind of experiment: Antagonist activity at bradykinin B1 receptor expressed in CHO cells assessed as inhibition of des-arg10-kallidin-induced increase in cytosolic calcium level by FLIPR assay. In kind it is functional, cell-based. The method in brief: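 FLIPR functional assay using functionally active human B1 receptors; IC50 in nM.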

The nature of data set [8]: Oral bioavailability in mongrel dog at 3 mg/kg, po. Format: ADME, organism-based, Canis lupus familiaris. The settings on record: in vivo.
Data set [9] concerns the target T3, B1 bradykinin receptor. As to the kind of experiment: Activity at rabbit bradykinin B1 receptor assessed by FLIPR assay. In kind it is functional. In a few lines: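 FLIPR functional assay using functionally active rabbit B1 receptors; IC50 in nM. Values are the average of at least two experiments, with ±30% interassay variability.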
Data set [10] can be described thus: Half life in mongrel dog at 1 mg/kg, iv. Details: dose 1 mg/kg, route intravenous; call rule not given here. Format: ADME, organism-based, Canis lupus familiaris. The settings on record: in vivo.
A short description of data set [11]: Clearance in mongrel dog at 1 mg/kg, iv. Format: ADME, organism-based, Canis lupus familiaris. Details: dose 1 mg/kg, route intravenous. The settings on record: in vivo.
Data set [12] has as its system Oryctolagus cuniculus. As to the kind of experiment: Antinociceptive effect against CFA-induced hyperalgesia in iv dosed New Zealand rabbit model by spinal nociceptive reflex assay. The following applies: read-out: ID50 (the source's name). Format: functional. The method in brief: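 CFA was used to induce mechanical hyperalgesia in the rabbit hind paw. The read-out was inhibition of the spinal nociceptive reflex to a noxious pinch of the inflamed paw. Antagonist was dosed iv over a dose range, giving an ID50 (mg/kg). Three rabbits per experiment.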

Data set [13] deals with T4, B1 bradykinin receptor (Oryctolagus cuniculus) (UniProt P48748).
T4 sequence (whole entry): T3 sequence (P48748 whole entry)
As to the kind of experiment: Inhibition of desArg9-bradykinin-induced decrease in mean arterial blood pressure in iv dosed New Zealand white rabbit. In kind it is functional, organism-based. In a few lines: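 Rabbits received iv LPS to induce vascular B1 receptors. The depressor blood pressure response to DABK (1 μg/kg iv) was recorded. Rising iv doses of antagonist were given as pretreatment before repeated DABK doses, giving an AD50 (mg/kg). Three rabbits per experiment.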

The target of data set [14] is T5, B2 bradykinin receptor (Homo sapiens, UniProt P30411).
T5 sequence (P30411 whole entry): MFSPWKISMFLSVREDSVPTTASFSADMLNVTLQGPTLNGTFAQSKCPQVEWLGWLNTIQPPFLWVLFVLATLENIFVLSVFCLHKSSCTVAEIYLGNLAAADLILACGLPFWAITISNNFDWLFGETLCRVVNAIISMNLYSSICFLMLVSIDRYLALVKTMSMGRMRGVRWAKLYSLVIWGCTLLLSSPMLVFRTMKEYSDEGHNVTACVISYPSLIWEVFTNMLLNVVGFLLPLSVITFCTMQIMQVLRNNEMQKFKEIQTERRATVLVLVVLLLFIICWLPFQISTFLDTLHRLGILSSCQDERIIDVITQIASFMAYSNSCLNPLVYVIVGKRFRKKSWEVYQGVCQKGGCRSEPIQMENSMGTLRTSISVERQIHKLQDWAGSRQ
As to the kind of experiment: Displacement of [3H]bradykinin from human bradykinin B2 receptor expressed in CHO cells. In kind it is cell-based. The method in brief: as §1

For `CCCCC(=O)Nc1cccnc1NCc1ccc(-c2ccccc2C(=O)OC)cc1`, the Ki in data set [1] is listed as 200 nM (antagonist).
Turning to `C[C@@H](Nc1nccc(Cl)c1NC(=O)CC#N)c1ccc(-c2cccc(F)c2C#N)cc1`, the half-life in [2] is 0.9 h. The Ki in data set [1] is recorded as 2 nM (antagonist). Also, the bioavailability in data set [3] is 80%. This compound also returned a clearance in [4] of 8.3 mL/min/kg.
For the compound `C[C@@H](Nc1nccc(Cl)c1NC(=O)CC#N)c1ccc(-c2cccc(F)c2-c2nnnn2C)cc1`, the Ki in data set [5] was 12 nM (antagonist); in [1] it was 6 nM (antagonist); in data set [6], 41.5 nM (antagonist).
In the case of `Cc1noc(-c2c(F)cccc2-c2ccc([C@@H](C)Nc3nccc(Cl)c3NC(=O)CC#N)cc2)n1`, the IC50 is on record as 0.94 nM (antagonist) in data set [7] and 12.3 nM (antagonist) in data set [9]. Moreover, the bioavailability in data set [8] came to 14%; in data set [3] it was 62%. Also, the half-life is 8.8 h in data set [2] and 2.1 h in [10]. Further, the Ki in data set [5] was 81 nM (antagonist); in data set [1], 0.5 nM (antagonist); in data set [6], 2.7 nM (antagonist). The values for the clearance in data set [4] and in data set [11] were 9.5 mL/min/kg and 7.3 mL/min/kg, respectively.
Regarding `C[C@@H](Nc1nccc(Cl)c1NC(=O)CC#N)c1ccc(-c2cccc(F)c2-c2nnn(C)n2)cc1`, the IC50 in [7] was 1.17 nM (antagonist); in data set [9] it was 3.9 nM (antagonist). In addition, the bioavailability was found to be 69% in data set [8] and 73% in [3]. Besides, the values for the half-life in [2] and in [10] were 7.8 h and 3.8 h, respectively. Moreover, the results for the Ki in data set [5], in data set [1] and in data set [6] were 119 nM (antagonist), 0.5 nM (antagonist) and 3 nM (antagonist), respectively. For the same compound, the ED50 in [12] stood at 3.1 mg/kg. Moreover, in data set [13], the AD50 is 0.28 mg/kg. Also, the results for the clearance in data set [4] and in [11] were 9 mL/min/kg and 2.4 mL/min/kg, respectively.
As for `Cc1nc(-c2c(F)cccc2-c2ccc([C@@H](C)Nc3nccc(Cl)c3NC(=O)CC#N)cc2)no1`, in data set [7], the IC50 is given as 0.78 nM (antagonist). Besides, the bioavailability was found to be 25% in [8] and 50% in [3]. Moreover, the half-life was 12.9 h in data set [2] and 2 h in data set [10]. In [1], the Ki is 0.7 nM (antagonist). In addition, the clearance in data set [4] worked out at 4.9 mL/min/kg; in [11] it was 5.9 mL/min/kg.
With `COC(=O)c1ccc(C)cc1-c1ccc([C@@H](C)Nc2nccc(C)c2NC(=O)CC#N)cc1`, the IC50 in [7] is 1.4 nM (antagonist). This compound gave a half-life in [2] of 0.6 h. Also, the Ki is greater than 10000 nM in data set [14] and 1.2 nM (antagonist) in [1]. The bioavailability in data set [3] was determined as 21%. This compound also gave a clearance in data set [4] of 42 mL/min/kg.
Take `COC(=O)c1c(F)cccc1-c1ccc([C@@H](C)Nc2nccc(Cl)c2NC(=O)CC#N)cc1`: the IC50 in data set [7] was 0.25 nM (antagonist); in data set [9], 2.4 nM (antagonist). Moreover, the bioavailability in data set [8] was determined as 34%; in data set [3], 50%. The half-life was 2.1 h in [2] and 2.7 h in data set [10]. The figures for the inhibitory constant (Ki) in data set [5], in [1] and in data set [6] were 35.3 nM (antagonist), 0.4 nM (antagonist) and 0.69 nM (antagonist), respectively. In [12], the ED50 stood at 2.1 mg/kg. The AD50 in data set [13] is 0.57 mg/kg. Besides, the clearance in data set [4] is 11 mL/min/kg; in data set [11], 9 mL/min/kg.
On to `COC(=O)c1c(Cl)cccc1-c1ccc([C@@H](C)Nc2nccc(Cl)c2NC(=O)CC#N)cc1`, for which the IC50 in data set [7] is 0.85 nM (antagonist); in data set [9] it was 7.2 nM (antagonist). Moreover, the bioavailability came to 23% in data set [8] and 43% in data set [3]. The half-life in data set [2] is 1.3 h; in [10] it was 6.3 h. Moreover, the Ki in data set [5] is reported as 35.7 nM (antagonist); in [1] it was 0.7 nM (antagonist); in [6], 1.1 nM (antagonist). Also, the ED50 in [12] is 0.9 mg/kg. The compound further yielded an AD50 in [13] of 0.8 mg/kg. Also, the clearance in data set [4] amounted to 24 mL/min/kg; in data set [11], 8.7 mL/min/kg.
The compound `C[C@@H](Nc1nccc(Cl)c1NC(=O)CC#N)c1ccc(-c2cccc(F)c2C(F)(F)F)cc1` gave a half-life in data set [2] of 1.8 h. Moreover, in [1], the Ki is 1.1 nM (antagonist). The compound further registered a bioavailability in data set [3] of 52%. This compound came in with a clearance in [4] of 36 mL/min/kg.
Regarding `COC(=O)c1ccc(Cl)cc1-c1ccc([C@@H](C)Nc2nccc(Cl)c2NC(=O)CC#N)cc1`, the IC50 in data set [7] is listed as 1.5 nM (antagonist). The bioavailability in data set [8] was determined as 2%; in [3] it was 6%. The half-life is 0.5 h in [2] and 0.9 h in data set [10]. Moreover, the Ki in data set [1] is listed as 0.8 nM (antagonist). The clearance in data set [4] was determined as 25 mL/min/kg; in [11] it was 5.5 mL/min/kg.
